According to ChEMBL document CHEMBL3244395, “Antimycotic imidazoles. 2. Synthesis and antifungal properties of esters of 1-[2-hydroxy(mercapto)-2-phenylethyl]-1H-imidazoles” (J Med Chem, 1978):
In brackets after ≈: the same amount, converted by molar mass. Activity calls are given as the source filed them. The calls are words filed in the database; no cut-off is given here.

Legend:
[1] = test system: Erysipelothrix rhusiopathiae; test: Antibacterial activity against Erysipelothrix insidiosa ATCC 19414 assessed as lowest concentration required for total inhibition by broth microdilution assay; assay type: functional; details: for MIC: read-out: MIC100
In short: (§1)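 Broth microdilution against the listed ATCC […] strains. The value is the lowest concentration giving total inhibition. "<" marks the lowest level tested, and ">" marks partial growth at that dilution.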

Candida albicans [2] = test: Antifungal activity against Candida albicans ATCC 10231 assessed as lowest concentration required for total inhibition by broth dilution assay; assay type: functional; details: read-out: MIC100
In short: (§2)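 Broth dilution against dermatophytes, C. albicans ATCC 10231 and 14053, and C. neoformans. The end point is the lowest concentration with total inhibition. "<" marks the lowest level tested, and ">" marks partial growth at that dilution.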

Enterococcus faecalis = test: Antibacterial activity against Streptococcus faecalis ATCC 14506 assessed as lowest concentration required for total inhibition by broth microdilution assay; assay type: functional; details: for MIC: read-out: MIC100; in short: as §1
Cutibacterium acnes = test: Antibacterial activity against Corynebacterium acnes ATCC 11828 assessed as lowest concentration required for total inhibition by broth microdilution assay; assay type: functional; details: for MIC: read-out: MIC100; in short: as §1
[3] = test system: Trichophyton mentagrophytes; test: Antifungal activity against Trichophyton mentagrophytes assessed as lowest concentration required for total inhibition broth dilution assay; assay type: functional; details: read-out: MIC100; in short: as §2
[4] = Lipophilic-hydrophilic balance, Rm of the compound assessed as change in compound Rm to miconazole Rm by reverse-phase TLC method; assay type: physicochemical
Staphylococcus aureus = test: Antibacterial activity against Staphylococcus aureus ATCC 12600 assessed as lowest concentration required for total inhibition by broth microdilution assay; assay type: functional; details: for MIC: read-out: MIC100; in short: as §1
Cryptococcus neoformans = test: Antifungal activity against Cryptococcus neoformans assessed as lowest concentration required for total inhibition by broth dilution assay; assay type: functional; details: read-out: MIC100; in short: as §2
Epidermophyton floccosum = test: Antifungal activity against Epidermophyton floccosum assessed as lowest concentration required for total inhibition broth dilution assay; assay type: functional; details: read-out: MIC100; in short: as §2
Pasteurella multocida = test: Antibacterial activity against Pasteurella multocida ATCC 19427 assessed as lowest concentration required for total inhibition by broth microdilution assay; assay type: functional; details: for MIC: read-out: MIC100; in short: as §1
Candida albicans [5] = test: Antifungal activity against Candida albicans ATCC 14053 assessed as lowest concentration required for total inhibition by broth dilution assay; assay type: functional; details: read-out: MIC100; in short: as §2
Nannizzia gypsea = test: Antifungal activity against Microsporum gypseum assessed as lowest concentration required for total inhibition broth dilution assay; assay type: functional; details: read-out: MIC100; in short: as §2
Candida albicans [6] = test: Antifungal activity against Candida albicans in mouse vaginal infection model compound applied intravaginally as 2% formulation in an aqueous propylene glycol cream for 4 days bid; assay type: functional, organism-based; details: Vagina
In short: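 Mice with vaginal C. albicans infection, following Wildfeuer's method. The compound was applied intravaginally as a 2% formulation in an aqueous propylene glycol cream, twice daily for 4 days. Read-out was animals cured over total number infected.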

Microsporum audouinii = test: Antifungal activity against Microsporum audouinii assessed as lowest concentration required for total inhibition broth dilution assay; assay type: functional; details: read-out: MIC100; in short: as §2
[7] = silicone oil-impregnated silica gel, MeCN-H2O-AcOH

Molecule | MIC [1] [µg/mL] | MIC (Candida albicans [2]) [µg/mL] | MIC (Enterococcus faecalis) [µg/mL] | MIC (Cutibacterium acnes) [µg/mL] | MIC [3] [µg/mL] | deltaRm [4, 7] | MIC (Staphylococcus aureus) [µg/mL] | MIC (Cryptococcus neoformans) [µg/mL] | MIC (Epidermophyton floccosum) [µg/mL] | MIC (Pasteurella multocida) [µg/mL] | MIC (Candida albicans [5]) [µg/mL] | MIC (Nannizzia gypsea) [µg/mL] | Activity (Candida albicans [6]) | MIC100 [1] [µg/mL] | MIC100 (Enterococcus faecalis) [µg/mL] | MIC100 (Cutibacterium acnes) [µg/mL] | MIC100 (Staphylococcus aureus) [µg/mL] | MIC100 (Pasteurella multocida) [µg/mL] | MIC (Microsporum audouinii) [µg/mL] | deltaRm ([4]; octanol/water)
O=C(SC(Cn1ccnc1)c1ccc(Cl)cc1Cl)c1ccccc1Cl.O=[N+]([O-])O (stereo unspecified) | 100 | 30 | 30 | > 100 | 10 | -0.35 | 10 | < 1 | < 0.1 | 1 | 30 | 10 |  |  |  |  |  |  |  | 
Clc1ccc(COC(Cn2ccnc2)c2ccc(Cl)cc2Cl)c(Cl)c1 (stereo unspecified) [MICONAZOLE] | 3 (≈ 7.21 µM) | 30 (≈ 72.1 µM) | 10 (≈ 24 µM) | 10 (≈ 24 µM) | 3 (≈ 7.21 µM) | 0 | 1 (≈ 2.4 µM) | < 0.3 | < 0.1 | < 0.1 | 30 (≈ 72.1 µM) | 3 (≈ 7.21 µM) | Active |  |  |  |  |  |  | 
CCCCCCCCOC(=S)SC(Cn1ccnc1)c1ccc(Cl)cc1Cl.O=[N+]([O-])O (stereo unspecified) | 30 | 100 | 1 | 100 | 30 | 1.23 | > 100 | < 1 | 1 | 1 | 100 | 30 |  |  |  |  |  |  |  | 
CCCCOC(=S)SC(Cn1ccnc1)c1ccc(Cl)cc1Cl.O=[N+]([O-])O (stereo unspecified) |  | 30 |  |  | 3 | 0.19 |  | 1 | < 0.1 |  | 10 | 3 | Active |  |  |  |  |  |  | 
GENTAMICIN |  |  |  |  |  |  |  |  |  |  |  |  |  | 30 | 30 | 1 | 1 | < 0.1 |  | 
CCCCCCCCOC(=O)SC(Cn1ccnc1)c1ccc(Cl)cc1Cl.O=[N+]([O-])O (stereo unspecified) | 10 | > 300 | 30 | 100 | 10 | 0.82 | 1 | < 1 | < 0.1 | 1 | > 300 | 30 |  |  |  |  |  |  |  | 
CC(C)(C)SC(=O)SC(Cn1ccnc1)c1ccc(Cl)cc1Cl.O=[N+]([O-])O (stereo unspecified) | 100 | 30 | 10 | 100 | 3 | 0.05 | 3 | 3 | < 0.1 | 1 | 30 | 10 |  |  |  |  |  |  |  | 
O=C(Sc1ccccc1)SC(Cn1ccnc1)c1ccc(Cl)cc1Cl.O=[N+]([O-])O (stereo unspecified) | 100 | 100 | 30 | > 100 | 10 | -0.02 | 10 | < 1 | < 0.1 | 3 | 100 | 3 |  |  |  |  |  |  |  | 
O=C(Cc1ccc(Cl)cc1)OC(Cn1ccnc1)c1ccc(Cl)cc1.O=C(O)C(=O)O (stereo unspecified) |  | 50 |  |  | 10 |  |  |  | 1 |  | 50 |  |  |  |  |  |  |  | 10 | -0.42
CCOC(=S)SC(Cn1ccnc1)c1ccc(Cl)cc1Cl.O=[N+]([O-])O (stereo unspecified) |  | 50 |  |  | < 0.1 | -0.27 |  | 1 | < 0.1 |  | 50 |  |  |  |  |  |  |  | 5 | 
O=C(SC(Cn1ccnc1)c1ccc(Cl)cc1Cl)c1ccc(Cl)cc1.O=[N+]([O-])O (stereo unspecified) | > 100 | 10 | 100 | > 100 | 10 | -0.03 | 3 | < 1 | < 0.1 | 1 | 10 | 30 | Active |  |  |  |  |  |  | 
CCCOC(=S)SC(Cn1ccnc1)c1ccc(Cl)cc1Cl.O=[N+]([O-])O (stereo unspecified) |  | 100 |  |  | 10 | -0.03 |  | < 0.3 | < 0.1 |  | 30 | 10 | Active |  |  |  |  |  |  | 
O=C(O)C(=O)O.O=C(OC(Cn1ccnc1)c1ccc(Cl)cc1Cl)c1ccc([N+](=O)[O-])cc1 (stereo unspecified) |  | > 300 |  |  | 10 | -0.54 |  |  | 0.33 |  | > 300 |  |  |  |  |  |  |  | 33 | 
